From ChEMBL document CHEMBL2046351, “Discovery of cyclic sulfone hydroxyethylamines as potent and selective β-site APP-cleaving enzyme 1 (BACE1) inhibitors: structure-based design and in vivo reduction of amyloid β-peptides” (J Med Chem, 2012)

Legend:
[1] = target: T1, Beta-secretase 1 (Homo sapiens, UniProt P56817)
[2] = tested on: MDR1 (human); assay: Efflux ratio of permeability from basolateral to apical over apical to basolateral side of MDCK cells expressing human MDR1 at 5 uM after 2 hrs by LC/MS analysis; type: ADME, cell-based, Canis lupus familiaris; conditions: dog
Method in brief: (§1)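 MDCK cells retrovirally transduced with human MDR1, seeded on transwells ≥3 days; bidirectional transport at 5 μM, 2 h, 37 °C, LC/MS quantitation. Papp = (dQ/dt)/(A·C0), A 0.11 cm2; ER = Papp B>A / Papp A>B. Means of at least three experiments.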

[3] = tested on: MDR1 (human); assay: Apparent permeability across MDCK cells expressing human MDR1 at 5 uM after 2 hrs by LC-MS analysis; type: ADME, cell-based, Canis lupus familiaris; conditions: dog
Method in brief: as §1

[4] = organism: Homo sapiens; assay: Selectivity index, ratio of IC50 for human recombinant CatD to IC50 for human recombinant BACE1
[5] = target: Cathepsin D (Homo sapiens, UniProt P07339); assay: Inhibition of human recombinant CatD using Mca-GKPILFFRLK(DNP)-dR-NH2 as substrate after 1 hr by fluorescence analysis
Cathepsin D, sequence (P07339 65-162 limits assumed): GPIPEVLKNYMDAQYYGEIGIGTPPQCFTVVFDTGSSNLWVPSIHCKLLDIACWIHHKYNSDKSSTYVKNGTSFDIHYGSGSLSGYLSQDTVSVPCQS
Cathepsin D, sequence (P07339 169-412 limits assumed): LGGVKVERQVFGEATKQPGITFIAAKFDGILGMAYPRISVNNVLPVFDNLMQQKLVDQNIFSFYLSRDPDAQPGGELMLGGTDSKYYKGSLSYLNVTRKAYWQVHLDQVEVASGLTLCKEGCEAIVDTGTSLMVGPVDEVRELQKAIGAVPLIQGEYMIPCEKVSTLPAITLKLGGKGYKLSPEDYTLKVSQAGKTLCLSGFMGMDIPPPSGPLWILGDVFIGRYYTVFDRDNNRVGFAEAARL

[6] = tested on: Mus musculus; assay: Antialzheimer activity in APP51/16 transgenic mouse expressing human APP51/16Npa and mouse Thy1 assessed as reduction in brain C99 level reduction at 180 umol/kg, po measured 4 hrs post dosing; type: functional; design: scale not given: the % may be the effect or the level left
Method in brief: (§2)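 Hemizygous APP51/16 mice (human APP751 wild-type under murine Thy-1 cassette, C57BL/6 background) gavaged (10 mL/kg), decapitated at 4 h. Forebrain homogenized in TBS with protease inhibitors, 1% TX-100 extract, spun 100000 rpm 30 min 4 °C. Aβ40 by 6E10 electrochemiluminescence immunoassay against spiked nontransgenic extract standards; C99 by APP-C8 western blot, densitometry. Two-tailed Student's t test versus vehicle.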

[7] = Drug uptake in APP51/16 transgenic mouse blood at 180 umol/kg, po measured 4 hrs post dosing by LC/MS/MS analysis; type: ADME, organism-based; conditions: read-out: Drug uptake
Method in brief: (§3)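 APP51/16 transgenic mice given oral gavage (10 mL/kg); blood and forebrain taken at 4 h postdose. Blood extracted by acetonitrile precipitation; brain homogenized in water, then acetonitrile-precipitated. LC-MS/MS quantitation against weighted linear calibration of analyte/internal standard area ratio.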

[8] = tested on: Brain; assay: Drug uptake in APP51/16 transgenic mouse brain at 180 umol/kg, po measured 4 hrs post dosing by LC/MS/MS analysis; type: ADME, organism-based; conditions: in vivo
Method in brief: as §3

[9] = tested on: Mus musculus; assay: Antialzheimer activity in APP51/16 transgenic mouse expressing human APP51/16Npa and mouse Thy1 assessed as reduction in amyloid beta (1 to 40) reduction at 180 umol/kg, po measured 4 hrs post dosing; type: functional; design: scale not given: the % may be the effect or the level left
Method in brief: as §2

[10] = target: Cytochrome P450 3A4 (Homo sapiens, UniProt P08684); assay: Inhibition of CYP3A4; type: ADME
Cytochrome P450 3A4, sequence (P08684 whole entry): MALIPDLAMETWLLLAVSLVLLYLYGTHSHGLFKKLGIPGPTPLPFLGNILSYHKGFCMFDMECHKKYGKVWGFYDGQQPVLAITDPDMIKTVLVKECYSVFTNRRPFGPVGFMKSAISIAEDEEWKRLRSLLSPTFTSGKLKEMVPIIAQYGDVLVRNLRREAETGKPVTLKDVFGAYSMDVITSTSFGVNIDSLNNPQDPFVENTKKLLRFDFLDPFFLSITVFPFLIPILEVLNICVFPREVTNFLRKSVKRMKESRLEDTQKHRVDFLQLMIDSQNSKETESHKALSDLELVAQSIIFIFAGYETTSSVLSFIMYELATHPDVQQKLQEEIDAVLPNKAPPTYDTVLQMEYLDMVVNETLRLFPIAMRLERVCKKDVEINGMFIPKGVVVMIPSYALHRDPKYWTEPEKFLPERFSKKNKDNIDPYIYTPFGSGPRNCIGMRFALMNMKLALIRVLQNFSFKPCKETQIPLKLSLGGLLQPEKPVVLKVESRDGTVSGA

[11] = target: T1, Beta-secretase 1; assay: Inhibition of human BACE-1 mediated amyloid beta 40 release in Chinese hamster CHO cells expressing human wild-type APP
[12] = AUC (0 to infinity) in C57BL/6 mouse at 30 umol/kg, po dosed in carboxymethyl cellulose 0.5% w/v in water/Tween 80 (99.5/0.5, v/v) by LC/MS/MS analysis; type: ADME, organism-based; design: dose 30 umol/kg, route oral, time infinity; conditions: in vivo
Method in brief: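 Male C57BL/6 mice were dosed by oral gavage at 10 mL/kg. Blood was sampled at 0.25, 0.5, 1, 2, 4 and 6 h postdose, extracted by acetonitrile precipitation and quantified by LC-MS/MS (typical LLOQ 0.4 ng/mL). AUCinf was obtained by noncompartmental analysis of concentration–time profiles, weighting 1/Y, with at least three terminal log-linear points.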

[13] = Half life in C57BL/6 mouse at 2 umol/kg, iv dosed in N-methyl pyrrolidone/blank plasma (10:90 v/v) by LC/MS/MS analysis; type: ADME, organism-based
Method in brief: (§4)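 Male C57BL/6 mice, saphenous vein injection under light anesthesia, 5 mL/kg. Blood at 5, 30 min and 1, 2, 4, 6, 8 h; brain at 5 min, 1, 4, 8 h; n = 3/time. LC-MS/MS after acetonitrile precipitation (brain water-homogenized). Noncompartmental analysis, 1/Y weighting, terminal slope from ≥3 points.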

[14] = Blood clearance in C57BL/6 mouse at 2 umol/kg, iv dosed in N-methyl pyrrolidone/blank plasma (10:90 v/v) by LC/MS/MS analysis; type: ADME, organism-based
Method in brief: as §4

[15] = tested on: Brain; assay: Drug uptake in C57BL/6 mouse brain at 60 umol/kg, po dosed in carboxymethyl cellulose 0.5% w/v in water/Tween 80 (99.5/0.5, v/v) measured 1 hr post dosing by LC/MS/MS analysis; type: ADME, organism-based; conditions: in vivo
Method in brief: (§5)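 Male C57BL/6 mice dosed by oral gavage, 10 mL/kg. Blood sampled 0.25, 0.5, 1, 2, 4, 6 h; brain at 1 and/or 4 h; n = 3 per time. Blood acetonitrile-precipitated, brain water-homogenized then precipitated; LC-MS/MS with weighted linear calibration.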

[16] = Oral bioavailability in C57BL/6 mouse at 30 umol/kg dosed in carboxymethyl cellulose 0.5% w/v in water/Tween 80 (99.5/0.5, v/v) by LC/MS/MS analysis; type: ADME, organism-based; conditions: in vivo
Method in brief: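 Oral gavage (10 mL/kg) to male C57BL/6 mice with iv reference segment (2 μmol/kg, NMP/blank plasma 10:90). Noncompartmental analysis of LC-MS/MS blood profiles, 1/Y weighting; %F = dose-normalized oral AUC / dose-normalized iv AUC × 100, assuming linear pharmacokinetics between doses.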

[17] = tested on: Brain; assay: Drug uptake in C57BL/6 mouse brain at 60 umol/kg, po dosed in carboxymethyl cellulose 0.5% w/v in water/Tween 80 (99.5/0.5, v/v) measured 4 hrs post dosing by LC/MS/MS analysis; type: ADME, organism-based; conditions: in vivo
Method in brief: as §5

[18] = Volume of distribution at steady state in C57BL/6 mouse at 2 umol/kg, iv dosed in N-methyl pyrrolidone/blank plasma (10:90 v/v) by LC/MS/MS analysis; type: ADME, organism-based; conditions: read-out: Vdss
Method in brief: as §4

[19] = Drug uptake in C57BL/6 mouse blood at 60 umol/kg, po dosed in carboxymethyl cellulose 0.5% w/v in water/Tween 80 (99.5/0.5, v/v) measured 4 hrs post dosing by LC/MS/MS analysis; type: ADME, organism-based; conditions: read-out: Drug uptake
Method in brief: as §5

[20] = AUC (0 to infinity) in C57BL/6 mouse at 2 umol/kg, iv dosed in N-methyl pyrrolidone/blank plasma (10:90 v/v) by LC/MS/MS analysis; type: ADME, organism-based; design: dose 2 umol/kg, time infinity, route intravenous
Method in brief: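 Male C57BL/6 mice got a single injection into the saphenous vein under light anaesthesia at 5 mL/kg. Blood was taken at 5 and 30 min and 1, 2, 4, 6 and 8 h (n = 3 per time). Blood was extracted by acetonitrile precipitation and quantified by LC-MS/MS against a weighted linear calibration. AUC came from noncompartmental analysis with 1/Y weighting.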

[21] = Ratio of drug uptake in brain to blood in C57BL/6 mouse at 60 umol/kg, po dosed in carboxymethyl cellulose 0.5% w/v in water/Tween 80 (99.5/0.5, v/v) measured 1 hr post dosing by LC/MS/MS analysis; type: ADME, organism-based
Method in brief: as §5

[22] = Ratio of drug uptake in brain to blood in C57BL/6 mouse at 60 umol/kg, po dosed in carboxymethyl cellulose 0.5% w/v in water/Tween 80 (99.5/0.5, v/v) measured 4 hrs post dosing by LC/MS/MS analysis; type: ADME, organism-based
Method in brief: as §5

[23] = Drug uptake in C57BL/6 mouse blood at 60 umol/kg, po dosed in carboxymethyl cellulose 0.5% w/v in water/Tween 80 (99.5/0.5, v/v) measured 1 hr post dosing by LC/MS/MS analysis; type: ADME, organism-based; conditions: read-out: Drug uptake
Method in brief: as §5

T1 sequence (P56817 whole entry): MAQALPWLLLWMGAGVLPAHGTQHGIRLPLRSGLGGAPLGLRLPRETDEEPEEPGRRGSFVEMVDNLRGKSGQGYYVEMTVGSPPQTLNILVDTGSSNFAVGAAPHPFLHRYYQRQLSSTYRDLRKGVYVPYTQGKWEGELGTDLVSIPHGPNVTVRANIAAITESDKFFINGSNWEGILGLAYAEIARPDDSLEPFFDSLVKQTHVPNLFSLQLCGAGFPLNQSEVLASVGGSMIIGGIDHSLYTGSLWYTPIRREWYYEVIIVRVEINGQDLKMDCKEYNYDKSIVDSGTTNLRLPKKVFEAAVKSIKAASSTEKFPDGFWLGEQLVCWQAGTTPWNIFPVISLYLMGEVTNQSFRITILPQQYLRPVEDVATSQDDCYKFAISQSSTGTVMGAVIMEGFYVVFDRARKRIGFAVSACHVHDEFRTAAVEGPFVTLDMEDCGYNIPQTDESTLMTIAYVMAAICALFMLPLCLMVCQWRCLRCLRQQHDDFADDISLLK

Compound	IC50 [1] [nM]	efflux ratio at 2 h, 5 µM [2]	Papp at 2 h, 5 µM [3] [×10⁻⁶ cm/s]	Ratio IC50 [4]	IC50 [5] [nM]	further results
CCc1cc(C[C@@H]2CS(=O)(=O)C[C@H](NCc3cccc(C(C)(C)C)c3)[C@H]2O)cc(F)c1NC(C)=O	8	41	17	> 100	2300	–
CC(C)(C)c1cccc(CN[C@H]2CS(=O)(=O)C[C@@H](Cc3cc(F)c(N)c(OCC(F)F)c3)[C@@H]2O)c1	6	10	22	> 100	680	Activity [6]: 32%; concentration at 4 h [7]: 12.2 µM; Drug uptake [8]: 2.1 nmol/g; Activity [9]: 18%
CCOc1cc(C[C@@H]2CS(=O)(=O)C[C@H](NCc3cccc(C(C)(C)C)c3)[C@H]2O)cc(F)c1N	24	3	18	40	1030	Activity [6]: 54%; concentration at 4 h [7]: 9 µM; Drug uptake [8]: 3.1 nmol/g; Activity [9]: 34%
CC(C)(CO)c1cccc(CN[C@H]2CS(=O)(=O)C[C@@H](Cc3cc(F)c(N)c(OC(C(F)(F)F)C(F)(F)F)c3)[C@@H]2O)c1	2	35	12	–	600	IC50 [10]: 800 nM
CCCN1CCC[C@@]12CCN([C@@H](C)C(=O)N[C@@H](Cc1ccccc1)[C@H](O)CNCc1cccc(C(C)C)c1)C2=O	–	23	11	–	–	IC50 [11]: 10 nM
CCCOc1cc(C[C@@H]2CS(=O)(=O)C[C@H](NCc3cccc(C(C)(C)C)c3)[C@H]2O)ccc1N	45	2	7	> 100	5200	–
CC(C)(C)c1cccc(CN[C@H]2CS(=O)(=O)C[C@@H](Cc3ccc(N)c(Br)c3)[C@@H]2O)c1	140	2	13	5	720	AUC(0-inf) [12]: 6.43 µM·h; half-life [13]: 4 h; clearance [14]: 8.1 mL/min/kg; Drug uptake [15]: 2.17 nmol/g; bioavailability [16]: 10%; Drug uptake [17]: 1.92 nmol/g; Vd [18]: 1.6 L/kg; concentration at 4 h [19]: 2.98 µM; AUC(0-inf) [20]: 4.09 µM·h; Kp at 1 h [21]: 0.5; Kp at 4 h [22]: 0.6; concentration at 1 h [23]: 4.07 µM
COC[C@@H](Oc1cc(C[C@@H]2CS(=O)(=O)C[C@H](NCc3cccc(C(C)(C)C)c3)[C@H]2O)cc(F)c1N)C(F)(F)F	–	–	13	–	250	Activity [6]: 48%; concentration at 4 h [7]: 7.3 µM; Drug uptake [8]: 1.9 nmol/g; Activity [9]: 31%
CC(C)(C)c1cccc(CN[C@H]2CS(=O)(=O)C[C@@H](Cc3ccc(N)c(F)c3)[C@@H]2O)c1	350	1	21	5	2520	–
Nc1c(F)cc(C[C@@H]2CS(=O)(=O)C[C@H](NCc3cccc(OC(F)(F)F)c3)[C@H]2O)cc1OC(C(F)(F)F)C(F)(F)F	44	6	12	–	2530	IC50 [10]: 9200 nM
CC(C)(C)c1cccc(CN[C@H]2CS(=O)(=O)C[C@@H](Cc3cc(F)c(N)c(Br)c3)[C@@H]2O)c1	55	2	13	5	340	–
